The values that follow come from BindingDB's records for doi:10.1021/jm990004i (Imperial College, 1999).

In the assay the target is T1, Carboxypeptidase G2 (Pseudomonas aeruginosa (strain ATCC 15692 / DSM 22644 / CIP 104116 / JCM 14847 / LMG 12228 / 1C / PRS 101 / PAO1), UniProt Q9I056).
T1 sequence (Q9I056 whole entry): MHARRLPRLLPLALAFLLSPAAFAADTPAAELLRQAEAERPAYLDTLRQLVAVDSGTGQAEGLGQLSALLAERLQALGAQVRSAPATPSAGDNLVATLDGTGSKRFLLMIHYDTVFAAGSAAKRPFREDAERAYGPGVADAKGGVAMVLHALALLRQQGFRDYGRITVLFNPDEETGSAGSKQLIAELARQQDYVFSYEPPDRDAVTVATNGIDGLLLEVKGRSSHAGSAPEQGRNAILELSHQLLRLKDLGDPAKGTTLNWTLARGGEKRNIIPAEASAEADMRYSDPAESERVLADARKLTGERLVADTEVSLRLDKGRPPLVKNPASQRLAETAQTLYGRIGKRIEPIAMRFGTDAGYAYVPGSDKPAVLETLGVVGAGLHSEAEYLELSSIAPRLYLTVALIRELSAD
The experiment in a line: Inhibitory activity against bacterial carboxypeptidase G2 by Dixon plot assay. Put shortly:
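Bacterial CPG2 (10 μL stock, 0.1 U) started with 990 μL methotrexate solutions at several concentrations plus inhibitor 0–3.0 μM, in 0.1 M Tris-HCl pH 7.3 with 0.1 mM ZnCl2, 37 °C. Initial rate of absorbance decrease at 320 nm (methotrexate ε 8300). Apparent Ki read from Dixon plot of 1/V against inhibitor concentration.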
Regarding `O=C(O)CCC(NC(=O)Sc1cc[n+]([O-])cc1)C(=O)O` (stereo unspecified) [2-(1-Oxy-pyridin-4-ylsulfanylcarbonylamino)-pentanedioic acid], the Ki is 165 µM.

As to `Nc1cccc(SC(=O)NC(CCC(=O)O)C(=O)O)c1` (stereo unspecified) [2-(3-Amino-phenylsulfanylcarbonylamino)-pentanedioic acid], the Ki turned out to be 2.5 µM.

Compound `COc1cccc(SC(=O)NC(CCC(=O)O)C(=O)O)c1` (stereo unspecified) [2-(3-Methoxy-phenylsulfanylcarbonylamino)-pentanedioic acid] yielded a Ki of 1.07 µM. This Ki lies about 2.3-fold lower than the previous one.

Take `Nc1ccc(SC(=O)NC(CCC(=O)O)C(=O)O)cc1` (stereo unspecified) [2-(4-Amino-phenylsulfanylcarbonylamino)-pentanedioic acid]: the inhibition constant (Ki) amounted to 5.8 µM.

Regarding `Cc1ccc(SC(=O)NC(CCC(=O)O)C(=O)O)cc1` (stereo unspecified) [2-p-Tolylsulfanylcarbonylamino-pentanedioic acid], the inhibition constant (Ki) came out at 1.05 µM.

Compound `COc1ccc(SC(=O)N[C@H](CCC(=O)O)C(=O)O)cc1` [(R)-2-(4-Methoxy-phenylsulfanylcarbonylamino)-pentanedioic acid] had a Ki of 0.3 µM.
